Laboratory results taken from ChEMBL document CHEMBL1126276, “Synthesis and antimalarial properties of 1-imino derivatives of 7-chloro-3-substituted-3,4-dihydro-1,9(2H,10H)-acridinediones and related structures” (J Med Chem, 1992).

Legend:
Plasmodium berghei [1] = experiment: Antimalarial activity was measured against mice (Mus musculus) infected with Plasmodium berghei by subcutaneous administration of 160 mg/kg dose; assay type: organism-based; parameters: dose 160 mg/kg, route subcutaneous; settings: in vivo, sc
Method in brief: (§1)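 […] in mice infected with a normal drug-sensitive P. berghei strain. Compound dissolved or suspended in sesame or peanut oil, given as a single subcutaneous dose 72 h postinfection.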

Plasmodium berghei [2] = experiment: Antimalarial activity was measured against mice (Mus musculus) infected with Plasmodium berghei by subcutaneous administration of 320 mg/kg dose; assay type: organism-based; parameters: dose 320 mg/kg, route subcutaneous; settings: in vivo, sc; method in brief: as §1
Plasmodium berghei [3] = experiment: Antimalarial activity was measured against mice (Mus musculus) infected with Plasmodium berghei by subcutaneous administration of 40 mg/kg dose; assay type: organism-based; parameters: dose 40 mg/kg, route subcutaneous; settings: in vivo, sc; method in brief: as §1
Plasmodium berghei [4] = experiment: Antimalarial activity was measured against mice (Mus musculus) infected with Plasmodium berghei by subcutaneous administration of 640 mg/kg dose; assay type: organism-based; parameters: dose 640 mg/kg, route subcutaneous; settings: in vivo, sc; method in brief: as §1
Plasmodium berghei [5] = experiment: Antimalarial activity in Plasmodium berghei infected mice (Mus musculus) after 320 mg/kg subcutaneous dose; assay type: functional; method in brief: as §1
Plasmodium berghei [6] = experiment: (§2) Antimalarial activity in Plasmodium berghei infected mice (Mus musculus) after 80 mg/kg subcutaneous dose; assay type: functional; method in brief: as §1
Plasmodium berghei [7] = experiment: (§3) Antimalarial activity in Plasmodium berghei infected mice (Mus musculus) after 40 mg/kg subcutaneous dose; assay type: functional; method in brief: as §1
Plasmodium berghei [8] = experiment: Antimalarial activity was measured against mice (Mus musculus) infected with Plasmodium berghei by subcutaneous administration of 80 mg/kg dose; assay type: organism-based; parameters: dose 80 mg/kg, route subcutaneous; settings: in vivo, sc; method in brief: as §1
Plasmodium berghei [9] = experiment: Antimalarial activity in Plasmodium berghei infected mice (Mus musculus) after subcutaneous 160 mg/kg dose; assay type: functional
Method in brief: (§4)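 Normal drug-sensitive P. berghei strain in mice. Compound dissolved or suspended in sesame or peanut oil, given parenterally as a single subcutaneous dose 72 h postinfection.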

Plasmodium berghei [10] = experiment: as §3; assay type: functional; method in brief: as §4; remark: listed apart in the source
Plasmodium berghei [11] = experiment: as §2; assay type: functional; method in brief: as §4; remark: listed apart in the source
Plasmodium berghei [12] = experiment: (§5) Antimalarial activity in Plasmodium berghei infected mice (Mus musculus) after 20 mg/kg subcutaneous dose; assay type: functional; method in brief: as §1
Plasmodium berghei [13] = experiment: (§6) Antimalarial activity in Plasmodium berghei infected mice (Mus musculus) after 10 mg/kg subcutaneous dose; assay type: functional; method in brief: as §4
Plasmodium berghei [14] = experiment: as §5; assay type: functional; method in brief: as §4; remark: listed apart in the source
Plasmodium berghei [15] = experiment: Antimalarial activity in Plasmodium berghei infected mice (Mus musculus) after subcutaneous 320 mg/kg dose; assay type: functional; method in brief: as §4
Plasmodium berghei [16] = experiment: Antimalarial activity in Plasmodium berghei infected mice (Mus musculus) after subcutaneous 640 mg/kg dose; assay type: functional; method in brief: as §4
Plasmodium berghei [17] = experiment: Antimalarial activity in Plasmodium berghei infected mice (Mus musculus) after 160 mg/kg subcutaneous dose; assay type: functional; method in brief: as §1
Plasmodium berghei [18] = experiment: Antimalarial activity Plasmodium berghei infected mice (Mus musculus) after 640 mg/kg subcutaneous dose; assay type: functional; method in brief: as §1
Plasmodium berghei [19] = experiment: Antimalarial activity was measured against mice (Mus musculus) infected with Plasmodium berghei by subcutaneous administration of 20 mg/kg dose; assay type: organism-based; parameters: dose 20 mg/kg, route subcutaneous; settings: in vivo, sc; method in brief: as §1
Plasmodium berghei [20] = experiment: Antimalarial activity in Plasmodium berghei infected mice (Mus musculus) after 640 mg/kg subcutaneous dose; assay type: functional; method in brief: as §1
Plasmodium berghei [21] = experiment: as §6; assay type: functional; method in brief: as §1; remark: listed apart in the source
Plasmodium berghei [22] = experiment: (§7) Antimalarial activity in Plasmodium berghei infected mice (Mus musculus) after 5 mg/kg subcutaneous dose; assay type: functional; method in brief: as §1
Plasmodium berghei [23] = experiment: as §7; assay type: functional; method in brief: as §4; remark: listed apart in the source

Structure (SMILES)	No. of toxic deaths (Plasmodium berghei [1])	No. of toxic deaths (Plasmodium berghei [2])	No. of toxic deaths (Plasmodium berghei [3])	No. of toxic deaths (Plasmodium berghei [4])	Delta mean survival time (Plasmodium berghei [7])	No. of toxic deaths (Plasmodium berghei [8])	No. of cured mice (Plasmodium berghei [9])	No. of cured mice (Plasmodium berghei [10])	No. of cured mice (Plasmodium berghei [11])	Delta mean survival time (Plasmodium berghei [12])	No. of cured mice (Plasmodium berghei [13])	No. of cured mice (Plasmodium berghei [14])	No. of cured mice (Plasmodium berghei [15])	No. of cured mice (Plasmodium berghei [16])	other results
O=c1c2c(n(O)c3ccc(Cl)cc13)CC(c1cccc(C(F)(F)F)c1)C/C2=N\CCCCN1CCCC1 (centres undefined)	5	4	3	5	4.6										Delta mean survival time (Plasmodium berghei [5]): 0.5; Delta mean survival time (Plasmodium berghei [6]): 3.7
C=CCNCC/N=C1\CC(c2ccc(C(F)(F)F)cc2)Cc2c1c(=O)c1cc(Cl)ccc1n2O (centres undefined)		5		5	8.4	3	5	2	1	7.8					
CN(C)CCC/N=C1\CC(c2ccc(C(F)(F)F)cc2)Cc2nc3cc(Cl)ccc3c(O)c21 (centres undefined)	5	5	3	5	5.4	3				2.1					Delta mean survival time (Plasmodium berghei [6]): 6.4
OCCN(CCO)CCC/N=C1\CC(c2ccc(Cl)cc2Cl)Cc2nc3ccc(Cl)cc3c(O)c21 (centres undefined)					10.9		5	4	5	10.9	1	4	5	5	
CN(C)CCC/N=C1\CC(c2ccc(Cl)cc2Cl)Cc2nc3c(Cl)cccc3c(O)c21 (centres undefined)	5	5	1	5	0.5	4				0					
CCn1c2c(c(=O)c3cc(Cl)ccc31)C(=O)CC(c1ccc(C(F)(F)F)cc1)C2 (centres undefined)	2		2	1	0										Delta mean survival time (Plasmodium berghei [17]): 0; Delta mean survival time (Plasmodium berghei [18]): 0
CCN(CC)CCC/N=C1\CC(c2ccc(C(F)(F)F)cc2)Cc2c1c(=O)c1cc(Cl)ccc1n2O (centres undefined)	3	3		5	16.8	3	2	3	2	10.1		2	2		
CN(C)CCC/N=C1\CC(c2ccc(C(F)(F)F)cc2)Cc2nc3ccccc3c(O)c21 (centres undefined)	5		5	5						5.3					No. of toxic deaths (Plasmodium berghei [19]): 1
CN(C)CCC/N=C1\CC(c2ccccc2Cl)Cc2c1c(=O)c1cc(Cl)ccc1n2O (centres undefined)	1		2	5	3										Delta mean survival time (Plasmodium berghei [17]): 4
CCN(CC)CCCC/N=C1\CC(c2ccc(Cl)cc2Cl)Cc2nc3ccc(Cl)cc3c(O)c21 (centres undefined)							5	5	5		2	5	5	5	
CN(C)CCC/N=C1\CC(c2ccc(Cl)cc2Cl)Cc2nc3cc(Cl)ccc3c(O)c21 (centres undefined)					6.3		4	1		2.8			5	3	No. of toxic deaths (Plasmodium berghei [20]): 2; Delta mean survival time (Plasmodium berghei [17]): 13.8; Delta mean survival time (Plasmodium berghei [6]): 12
O=C1CC(c2ccc(C(F)(F)F)cc2)Cc2c1c(=O)c1cc(Cl)c(F)cc1n2O (centres undefined)	5	5	5	5		5				9					
CCCCNC(CC)C/N=C1\CC(c2ccc(Cl)cc2Cl)Cc2nc3ccc(Cl)cc3c(O)c21 (centres undefined)							5	5	5		4	5	5	5	
Oc1c2c(nc3ccc(Cl)cc13)CC(c1ccc(Cl)cc1Cl)C/C2=N\CCCN1CCCC1 (centres undefined)							5	5	5	22.9	1	4	5	5	
CN(C)CCC/N=C1\CC(c2ccc(Cl)cc2Cl)Cc2nc3ccc(Cl)cc3c(O)c21 (centres undefined)							5	5	5		3	5	5	5	Delta mean survival time (Plasmodium berghei [21]): 13.6; Delta mean survival time (Plasmodium berghei [22]): 7.4; No. of cured mice (Plasmodium berghei [23]): 1
O=C1CC(c2ccc(Cl)cc2Cl)Cc2nc3c(Cl)cccc3c(O)c21 (centres undefined)	2	2	1	4	1.3	1				0.3					No. of toxic deaths (Plasmodium berghei [19]): 1; Delta mean survival time (Plasmodium berghei [17]): 1.3; Delta mean survival time (Plasmodium berghei [5]): 4; Delta mean survival time (Plasmodium berghei [18]): 2; Delta mean survival time (Plasmodium berghei [6]): 5.3
O=c1c2c(n(O)c3ccc(Cl)cc13)CC(c1cccc(C(F)(F)F)c1)C/C2=N\CCCCCN1CCCC1 (centres undefined)	5		4	5	0.6										
CCCC/N=C1\CC(c2ccc(Cl)c(Cl)c2)Cc2nc3ccc(Cl)cc3c(O)c21 (centres undefined)	5		4	1		3									No. of toxic deaths (Plasmodium berghei [19]): 5; Delta mean survival time (Plasmodium berghei [5]): 1.2; Delta mean survival time (Plasmodium berghei [18]): 2.5; Delta mean survival time (Plasmodium berghei [6]): 1.5
CCN(CC)CCCC(C)/N=C1\CC(c2ccc(C(F)(F)F)cc2)Cc2nc3ccc(Cl)cc3c(O)c21 (centres undefined)		2				1	5	5	4	10.8		3	3	2	Delta mean survival time (Plasmodium berghei [18]): 3.3
CCN(CC)CC/N=C1\CC(c2ccc(Cl)cc2Cl)Cc2nc3ccc(Cl)cc3c(O)c21 (centres undefined)							5	5	5		5	5	5	5	
